The record followed here is ChEMBL document CHEMBL1132904, “'Double-Drugs'--a new class of prodrug form of an HIV protease inhibitor conjugated with a reverse transcriptase inhibitor by a spontaneously cleavable linker” (Bioorg Med Chem Lett, 2000).

By EC50 is commonly meant the midpoint of the concentration-response curve. A higher EC50 goes with weaker potency. In general, solubility refers to the dissolved amount per volume that the medium holds. Read a low solubility as little dissolved substance. Broadly, the inhibition is the change of the read-out against control, counted positive when it falls. Higher therefore signals strong suppression.

In data set [1] the test system is MOLT-4. The data set is described as follows: Compound was evaluated for anti-HIV activity against HIV-1Lal inoculated with Molt-4 cells. It counts as functional, cell-based. The conditions noted are these: Homo sapiens. In outline:
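HIV-1 LAI (100 TCID50) was inoculated together with 4-fold serial dilutions of compound onto Molt-4 cells at 5000 cells/well. Cultures were kept 7 days. Surviving cells were quantified by WST-8 assay, and EC50 was calculated from the ratios of surviving cells.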

For data set [2], the target named is Human immunodeficiency virus type 1 protease (Human immunodeficiency virus 1, UniProt Q72874). The data set is described as follows: Inhibitory activity against HIV-1 IIIB/CEM-SS protease.
A short description of data set [3]: Water solubility by RP-HPLC. It counts as ADME. In short, it runs like this:
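Aliquots of compound solutions were injected onto HPLC. Dissolved concentration was determined by comparison of peak area.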

Data set [4] has as its target Human immunodeficiency virus type 1 protease (Human immunodeficiency virus 1) (UniProt Q72874). The data set is described as follows: Compound was evaluated for the percentage inhibition of HIV protease at 5 uM.
Data set [5] relates to Human immunodeficiency virus 1. The data set can be described thus: Relative potency of compound to that of AZT was determined.
Data set [6] deals with Human immunodeficiency virus type 1 protease (Human immunodeficiency virus 1) (UniProt Q72874). The data set can be described thus: Inhibitory activity against HIV protease; Active.
Data set [7] can be described thus: Therapeutic index was determined. The conditions noted are these: read-out: Therapeutic index.

SMILES strings stand for the structures. In brackets after ≈: the same amount, converted by molar mass. Activity calls are given as the source filed them. The rule behind the calls is not given here.

Take `Cc1cccc(C)c1OCC(=O)N[C@@H](Cc1ccccc1)[C@H](O)C(=O)N1CSC(C)(C)[C@H]1C(=O)NC(C)(C)C`: in data set [1], a half-maximal response (EC50) required 92 nM. For the molecule `Cc1cccc(C)c1OCC(=O)N[C@@H](Cc1ccccc1)[C@H](OC(=O)CCC(=O)OCC1OC(n2cc(C)c(=O)[nH]c2=O)CC1N=[N+]=[N-])C(=O)N1CSC(C)(C)[C@H]1C(=O)NC(C)(C)C` (stereo partly drawn), in data set [2], a half-maximal response (EC50) required 189 nM. For the molecule `Cc1cccc(C)c1OCC(=O)N[C@@H](Cc1ccccc1)[C@H](OC(=O)CCCC(=O)NCCC(=O)OCC1OC(n2cc(C)c(=O)[nH]c2=O)CC1N=[N+]=[N-])C(=O)N1CSC(C)(C)[C@H]1C(=O)NC(C)(C)C` (stereo partly drawn), the solubility in data set [3] worked out at 235 µg/mL (≈ 237 µM). In addition, in data set [1], the EC50 is 3.4 nM. Besides, the inhibition in data set [4] was determined as 12%. In addition, in data set [5], the Relative potency worked out at 1.8.

In the case of `CC(C)(C)NC(=O)[C@H]1N(C(=O)[C@@H](O)[C@H](Cc2ccccc2)NC(=O)CC(C)(C)C(=O)O)CSC1(C)C`, the result in data set [6] was Active. Still for that read-out and setting: under `Cc1cccc(C)c1OCC(=O)N[C@@H](Cc1ccccc1)[C@H](OC(=O)CCC(=O)O)C(=O)N1CSC(C)(C)[C@H]1C(=O)NC(C)(C)C` stands “Active”; under `Cc1cccc(C)c1OCC(=O)N[C@@H](Cc1ccccc1)[C@H](OC(=O)CCCC(=O)O)C(=O)N1CSC(C)(C)[C@H]1C(=O)NC(C)(C)C`, “Active”.

In the case of `Cc1ccccc1CNC(=O)[C@H]1N(C(=O)[C@@H](O)[C@H](Cc2ccccc2)NC(=O)CC(C)(C)C(=O)O)CSC1(C)C`, the outcome in data set [6] was Active. For the molecule `Cc1ccccc1CNC(=O)[C@H]1N(C(=O)[C@H](O)[C@@H](Cc2ccccc2)NC(=O)CC(C)(C)C(=O)OCC2OC(n3cc(C)c(=O)[nH]c3=O)CC2N=[N+]=[N-])CSC1(C)C` (stereo partly drawn), in data set [6], the outcome was Active. The same measure, in the same setting: under `Cc1cn(C2CC(N=[N+]=[N-])C(COC(=O)C(C)(C)CC(=O)N[C@H](Cc3ccccc3)[C@@H](O)C(=O)N3CSC(C)(C)[C@H]3C(=O)NC(C)(C)C)O2)c(=O)[nH]c1=O` (stereo partly drawn) stands “Active”; under `Cc1cn(C2CC(N=[N+]=[N-])C(COC(=O)CCN)O2)c(=O)[nH]c1=O` (stereo not drawn), “Active”. Consider `Cc1cn(C2CC(N=[N+]=[N-])C(COC(=O)CN)O2)c(=O)[nH]c1=O` (stereo not drawn), for which the outcome in data set [6] was Active.

`Cc1cccc(C)c1OCC(=O)N[C@@H](Cc1ccccc1)[C@H](OC(=O)CCC(=O)NCC(=O)OCC1OC(n2cc(C)c(=O)[nH]c2=O)CC1N=[N+]=[N-])C(=O)N1CSC(C)(C)[C@H]1C(=O)NC(C)(C)C` (stereo partly drawn) [KNI-1038] gave a solubility in data set [3] of 290 µg/mL (≈ 301 µM). This molecule also yielded an EC50 in data set [1] of 5.3 nM. Moreover, the inhibition in data set [4] is 37%. This molecule also showed a Relative potency in data set [5] of 1.2. The molecule `Cc1cccc(C)c1OCC(=O)N[C@@H](Cc1ccccc1)[C@H](OC(=O)CCCC(=O)NCC(=O)OCC1OC(n2cc(C)c(=O)[nH]c2=O)CC1N=[N+]=[N-])C(=O)N1CSC(C)(C)[C@H]1C(=O)NC(C)(C)C` (stereo partly drawn) [KNI-1039] had a solubility in data set [3] of 371 µg/mL (≈ 380 µM). Further, a half-maximal effect in data set [1] (EC50) was put at 0.1 nM. In data set [4], the inhibition turned out to be 55%. Also, in data set [7], the selectivity ratio was over 2000. In data set [5], this molecule came in with a Relative potency of 62. Molecule `Cc1cccc(C)c1OCC(=O)N[C@@H](Cc1ccccc1)[C@H](OC(=O)CCC(=O)NCCC(=O)OCC1OC(n2cc(C)c(=O)[nH]c2=O)CC1N=[N+]=[N-])C(=O)N1CSC(C)(C)[C@H]1C(=O)NC(C)(C)C` (stereo partly drawn) [KNI-1046] had a solubility in data set [3] of 373 µg/mL (≈ 382 µM). Moreover, the EC50 in data set [1] amounted to 1 nM. In data set [4], the inhibition came to 7%. Besides, the Relative potency in data set [5] amounted to 6.2. Take `Cc1cn([C@H]2C[C@H](N=[N+]=[N-])[C@@H](CO)O2)c(=O)[nH]c1=O` [ZIDOVUDINE]: in data set [1], the EC50 was determined as 6.2 nM. This counts as single-digit nanomolar.
